Converted amounts (≈) assume the structure as drawn.
Columns and labels:
[1] = Inhibition of Escherichia coli RNA polymerase using Kool NC-45 universal RNA polymerase template
In short: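 In vitro E. coli RNA polymerase assay using the Kool NC-45 universal RNA polymerase template; IC50 determined.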

[2] = species: Sus scrofa; test: Inhibition of pig Malate dehydrogenase at 100 uM
In short: (§1)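 Bovine chymotrypsin and porcine malate dehydrogenase specificity screens with compound at 100 μM; percent inhibition of enzyme activity.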

[3] = species: Bos taurus; test: Inhibition of bovine Chymotrypsin at 100 uM; in short: as §1
[4] = system: Staphylococcus aureus; test: Antibacterial activity against Staphylococcus aureus SH1000 by microdilution method; format: functional
In short: (§2)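 MICs by broth microdilution in Mueller-Hinton broth following British Society for Antimicrobial Chemotherapy guidelines; where used, polymyxin B nonapeptide (4 μg/ml) was added together with the compound.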

[5] = system: Staphylococcus epidermidis; test: Antibacterial activity against Staphylococcus epidermidis ATCC 11047 by microdilution method; format: functional; in short: as §2
[6] = system: Escherichia coli; test: Antibacterial activity against Escherichia coli 1411 by microdilution method; format: functional; in short: as §2
[7] = system: Escherichia coli; test: Antibacterial activity against Escherichia coli 1411 by microdilution method in presence of 4 ug/ml PMBN; format: functional; in short: as §2
[8] = system: Escherichia coli; test: Antibacterial activity against AcrAB-deficient Escherichia coli SM1411 by microdilution method; format: functional; in short: as §2
[9] = system: Bacillus subtilis; test: Antibacterial activity against Bacillus subtilis 1S34 by microdilution method; format: functional; in short: as §2
[10] = system: Staphylococcus aureus; test: Induction of membrane integrity loss in Staphylococcus aureus SH1000 at 4 times MIC after 10 mins by BacLight assay; format: functional
In short: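 Membrane integrity measured by BacLight fluorescence after S. aureus SH1000 was exposed to 4× MIC of compound for 10 min; expressed relative to the drug-free control (100%).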

[11] = system: Staphylococcus aureus; test: Induction of membrane potential loss in Staphylococcus aureus SH1000 at 4 times MIC after 10 mins by DIS3 fluorescence assay; format: functional
In short: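 Membrane potential measured with the fluorescent dye DiSc3(5) after S. aureus SH1000 was exposed to 4× MIC of compound for 10 min; expressed relative to the drug-free control (100%).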

[12] = system: Bacillus subtilis; test: Inhibition of DNA biosynthesis in Bacillus subtilis 1S34 assessed as induction in biosensor yorB promoter-luciferase reporter signal relative to untreated control; format: functional
In short: (§3)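 B. subtilis biosensor strains carry stress-responsive promoter-reporter constructs (parent 1S34). Value is the maximum reporter signal induced, as a ratio to the signal in noninduced control cultures.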

[13] = system: Bacillus subtilis; test: Inhibition of RNA biosynthesis in Bacillus subtilis 1S34 assessed as induction in biosensor yvgS promoter-luciferase reporter signal relative to untreated control; format: functional; in short: as §3
[14] = system: Bacillus subtilis; test: Inhibition of Protein biosynthesis in Bacillus subtilis 1S34 assessed as induction in biosensor yheI promoter-luciferase reporter signal relative to untreated control; format: functional; in short: as §3
[15] = system: Bacillus subtilis; test: Inhibition of Cell envelope biosynthesis in Bacillus subtilis 1S34 assessed as induction in biosensor ypuA promoter-luciferase reporter signal relative to untreated control; format: functional; in short: as §3
[16] = system: Bacillus subtilis; test: Inhibition of Fatty acid biosynthesis in Bacillus subtilis 1S34 assessed as induction in biosensor fabHB promoter-luciferase reporter signal relative to untreated control; format: functional; in short: as §3
[17] = species: Sus scrofa; test: Inhibition of pig Malate dehydrogenase at 0.0472 uM
[18] = species: Bos taurus; test: Inhibition of bovine Chymotrypsin at 0.0472 uM

| IC50 [1] [µM] | inhibition [2] [%] | inhibition [3] [%] | MIC [4] [µg/mL] | MIC [5] [µg/mL] | MIC [6] [µg/mL] | MIC [7] [µg/mL] | MIC [8] [µg/mL] | MIC [9] [µg/mL] | inhibition [17] [%] | inhibition [18] [%] | Structure (SMILES) | Activity [10] [%] | Activity [11] [%] | fold change (FC) [12] | fold change (FC) [13] | fold change (FC) [14] | fold change (FC) [15] | fold change (FC) [16] |
| --- | --- | --- | --- | --- | --- | --- | --- | --- | --- | --- | --- | --- | --- | --- | --- | --- | --- | --- |
| 37.3 | 96.3 | 67.4 | > 256 | > 256 | > 256 | > 256 | > 256 | > 256 |  |  | C=CCN1C(=O)/C(=C/c2ccc(-c3ccc(C(=O)O)cc3)o2)SC1=S |  |  |  |  |  |  |  |
| 32.2 | 99.7 | 49.4 | 4 (≈ 15.6 µM) |  | 16 (≈ 62.4 µM) | 2 | 16 (≈ 62.4 µM) | 1 (≈ 3.9 µM) |  |  | O=C1NC(=S)S/C1=C\c1ccc([N+](=O)[O-])o1 | 82.8 | 104.8 | 8 | 1.3 | 1.3 | 1 | 1.4 |
| 0.0086 |  |  |  |  |  |  |  |  |  |  | CO[C@H]1/C=C/O[C@@]2(C)Oc3c(C)c(O)c4c(O)c(cc(O)c4c3C2=O)NC(=O)/C(C)=C\C=C\[C@H](C)[C@H](O)[C@@H](C)[C@@H](O)[C@@H](C)[C@H](OC(C)=O)[C@@H]1C [RIFAMYCIN] |  |  |  |  |  |  |  |
| 0.726 |  |  |  |  |  |  |  |  |  |  | C/C=C/C/C=C(\C)C(O)CC/C(C)=C/C=C(\C)C(=O)c1c(O)cc([C@H](C)CC/C=C/NC(=O)OC)oc1=O (some centres undefined) [CORALLOPYRONIN A] |  |  |  |  |  |  |  |
| 0.0115 |  |  |  |  |  |  |  |  | 8.3 | 7.8 | CO[C@H]1/C=C/O[C@@]2(C)Oc3c(C)c(O)c4c(O)c(c(/C=N/N5CCN(C)CC5)c(O)c4c3C2=O)NC(=O)/C(C)=C\C=C\[C@H](C)[C@H](O)[C@@H](C)[C@@H](O)[C@@H](C)[C@H](OC(C)=O)[C@@H]1C [RIFAMPIN] |  |  |  |  |  |  |  |
| 16.3 | 88.1 | 96.7 | 4 (≈ 9.81 µM) |  | > 128 | 16 | > 128 | 1 (≈ 2.45 µM) |  |  | O=C(O)CCCN1C(=O)/C(=C/c2ccc(-c3cccc(Cl)c3)o2)SC1=S | 27.3 | 43.1 | 1.1 | 1 | 1.2 | 1 | 0.9 |
